Measurements reported in ChEMBL document CHEMBL2177052, “Rapid and efficient synthesis of a novel series of substituted aminobenzosuberone derivatives as potent, selective, non-peptidic neutral aminopeptidase inhibitors” (Bioorg Med Chem, 2012).
pKi: −log10 of the molar value.

Key:
Cytosol aminopeptidase [1] = target: T1, Cytosol aminopeptidase (Bos taurus, UniProt P00727); assay: Competitive inhibition of bovine LAPc using L-leucine-p-nitroanilide as substrate by spectrophotometric analysis
T1 sequence (P00727 whole entry): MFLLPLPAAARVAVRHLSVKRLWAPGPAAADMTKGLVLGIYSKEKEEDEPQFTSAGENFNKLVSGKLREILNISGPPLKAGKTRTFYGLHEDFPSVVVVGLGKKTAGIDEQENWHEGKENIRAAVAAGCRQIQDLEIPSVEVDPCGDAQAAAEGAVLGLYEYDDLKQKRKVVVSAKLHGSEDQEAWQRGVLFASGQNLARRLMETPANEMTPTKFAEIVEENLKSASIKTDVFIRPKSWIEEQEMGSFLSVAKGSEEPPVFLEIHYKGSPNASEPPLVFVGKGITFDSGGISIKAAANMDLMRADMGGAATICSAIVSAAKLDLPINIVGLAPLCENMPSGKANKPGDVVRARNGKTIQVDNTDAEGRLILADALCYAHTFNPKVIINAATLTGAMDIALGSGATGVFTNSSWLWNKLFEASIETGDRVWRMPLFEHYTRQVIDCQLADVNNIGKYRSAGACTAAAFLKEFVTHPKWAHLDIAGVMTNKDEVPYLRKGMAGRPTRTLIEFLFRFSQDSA
Outline: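 Cytosolic leucine aminopeptidase from bovine kidney, 20 Units per assay, in 0.1 M Tris–HCl pH 8.0 with 0.1 mM ZnCl2, 5 mM MnCl2 and 1 M KCl. Km for L-leucine-p-nitroanilide 2 mM. Reaction started by adding enzyme to 1 ml medium at 30 °C. p-Nitroanilide release followed continuously at 405 nm (ε = 10,800 M-1 cm-1) for initial velocities. Ki taken from Dixon plots.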

Aminopeptidase N [2] = target: T2, Aminopeptidase N (Sus scrofa, UniProt P15145); assay: Competitive inhibition of pig APN using L-leucine-p-nitroanilide as substrate by Dixon-plot analysis
T2 sequence (P15145 whole entry): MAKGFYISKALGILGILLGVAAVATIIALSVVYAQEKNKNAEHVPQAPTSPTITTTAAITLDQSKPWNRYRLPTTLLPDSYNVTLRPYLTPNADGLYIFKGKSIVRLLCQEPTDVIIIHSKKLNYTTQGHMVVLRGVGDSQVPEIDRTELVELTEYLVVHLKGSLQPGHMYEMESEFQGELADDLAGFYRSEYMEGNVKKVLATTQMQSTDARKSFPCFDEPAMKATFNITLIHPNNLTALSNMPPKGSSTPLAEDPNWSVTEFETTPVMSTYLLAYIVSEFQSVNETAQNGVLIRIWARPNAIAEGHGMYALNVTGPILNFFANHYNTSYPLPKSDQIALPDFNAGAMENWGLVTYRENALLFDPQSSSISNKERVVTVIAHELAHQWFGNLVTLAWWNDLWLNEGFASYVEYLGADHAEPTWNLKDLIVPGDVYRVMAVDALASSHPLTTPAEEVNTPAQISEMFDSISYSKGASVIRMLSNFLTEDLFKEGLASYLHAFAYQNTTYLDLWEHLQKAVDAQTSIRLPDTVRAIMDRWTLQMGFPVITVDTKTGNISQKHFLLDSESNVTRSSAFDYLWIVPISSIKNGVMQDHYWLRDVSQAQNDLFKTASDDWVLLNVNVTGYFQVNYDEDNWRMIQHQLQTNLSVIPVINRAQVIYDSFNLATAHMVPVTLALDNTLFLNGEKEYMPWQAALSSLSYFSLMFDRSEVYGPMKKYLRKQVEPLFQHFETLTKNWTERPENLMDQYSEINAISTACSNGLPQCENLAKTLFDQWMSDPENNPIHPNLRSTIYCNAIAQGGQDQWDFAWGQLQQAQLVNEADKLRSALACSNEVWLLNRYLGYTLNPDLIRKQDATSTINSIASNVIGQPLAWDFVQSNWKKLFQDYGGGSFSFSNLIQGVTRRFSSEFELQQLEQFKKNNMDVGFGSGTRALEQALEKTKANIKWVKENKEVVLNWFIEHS

[3] = target: T3, Leukotriene A-4 hydrolase (Homo sapiens, UniProt P09960); assay: Competitive inhibition of human recombinant LTA4H using alanine-p-nitroanilide as substrate by Dixon-plot analysis
T3 sequence (P09960 whole entry): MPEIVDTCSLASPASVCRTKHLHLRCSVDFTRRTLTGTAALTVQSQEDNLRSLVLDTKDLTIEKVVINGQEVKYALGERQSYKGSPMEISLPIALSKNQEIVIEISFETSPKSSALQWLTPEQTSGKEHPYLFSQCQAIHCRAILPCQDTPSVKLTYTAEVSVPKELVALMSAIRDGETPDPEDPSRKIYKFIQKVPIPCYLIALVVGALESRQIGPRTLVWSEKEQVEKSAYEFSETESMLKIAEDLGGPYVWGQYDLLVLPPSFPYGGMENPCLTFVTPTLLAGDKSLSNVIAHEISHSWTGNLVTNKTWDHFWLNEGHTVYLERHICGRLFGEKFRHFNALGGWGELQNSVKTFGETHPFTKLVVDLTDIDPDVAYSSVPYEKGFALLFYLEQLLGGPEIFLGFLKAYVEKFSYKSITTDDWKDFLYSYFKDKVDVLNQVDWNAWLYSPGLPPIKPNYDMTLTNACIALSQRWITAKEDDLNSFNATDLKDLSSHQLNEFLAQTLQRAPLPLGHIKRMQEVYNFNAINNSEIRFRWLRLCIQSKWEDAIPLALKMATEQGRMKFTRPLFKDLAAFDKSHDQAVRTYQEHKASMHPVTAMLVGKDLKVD
Outline: (§1)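 Human LTA4H, 5 µg per assay, in 10 mM Tris–HCl pH 7.5 with 0.1 mM KCl. Alanine-p-nitroanilide used as substrate (Km 2 mM). Enzyme added last to start the 1 ml reaction at 30 °C. Release of p-nitroanilide followed continuously at 405 nm for initial rates. Ki from Dixon plots assuming rapid-equilibrium kinetics.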

Aminopeptidase N [4] = target: Aminopeptidase N (Homo sapiens, UniProt P15144)
Sequence of Aminopeptidase N (Homo sapiens, UniProt P15144) (P15144 whole entry): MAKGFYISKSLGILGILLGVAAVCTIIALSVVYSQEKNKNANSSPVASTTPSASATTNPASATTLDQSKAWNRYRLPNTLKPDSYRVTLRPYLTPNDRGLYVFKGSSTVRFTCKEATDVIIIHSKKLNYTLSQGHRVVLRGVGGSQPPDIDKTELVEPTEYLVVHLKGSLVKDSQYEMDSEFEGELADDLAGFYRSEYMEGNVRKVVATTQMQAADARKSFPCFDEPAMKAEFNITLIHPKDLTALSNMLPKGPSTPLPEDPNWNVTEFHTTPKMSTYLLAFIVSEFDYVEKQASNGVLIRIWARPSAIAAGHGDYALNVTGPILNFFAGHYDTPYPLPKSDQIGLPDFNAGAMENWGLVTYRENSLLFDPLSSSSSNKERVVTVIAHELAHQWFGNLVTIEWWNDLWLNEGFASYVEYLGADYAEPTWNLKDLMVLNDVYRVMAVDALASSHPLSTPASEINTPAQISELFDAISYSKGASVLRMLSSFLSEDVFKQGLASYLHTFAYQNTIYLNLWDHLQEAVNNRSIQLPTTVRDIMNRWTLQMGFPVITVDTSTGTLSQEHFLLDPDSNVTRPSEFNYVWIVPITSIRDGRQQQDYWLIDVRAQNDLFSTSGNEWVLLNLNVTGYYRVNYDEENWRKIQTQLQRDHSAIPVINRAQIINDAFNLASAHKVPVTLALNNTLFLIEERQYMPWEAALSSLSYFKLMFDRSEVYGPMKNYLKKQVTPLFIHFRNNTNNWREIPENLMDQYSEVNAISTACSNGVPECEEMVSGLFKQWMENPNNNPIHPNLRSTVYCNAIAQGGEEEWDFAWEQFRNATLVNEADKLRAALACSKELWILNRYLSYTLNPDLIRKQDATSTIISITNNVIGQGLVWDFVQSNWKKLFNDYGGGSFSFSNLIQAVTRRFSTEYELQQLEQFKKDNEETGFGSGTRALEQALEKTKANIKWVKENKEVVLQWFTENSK

[5] = target: T3, Leukotriene A-4 hydrolase; assay: Competitive inhibition of human recombinant LTA4H using alanine-p-nitroanilide as substrate by spectrophotometric analysis; outline: as §1
Aminopeptidase N [6] = target: T2, Aminopeptidase N; assay: Competitive inhibition of pig APN using L-leucine-p-nitroanilide as substrate by spectrophotometric analysis
Outline: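 Porcine kidney aminopeptidase-N, 1 mUnit per assay, in 0.02 M Tris–HCl pH 7.5 at 30 °C. L-Leucine-p-nitroanilide substrate, Km 0.2 mM. Enzyme addition starts the reaction. Continuous 405 nm read of p-nitroanilide release. Ki from Dixon plots for rapid-equilibrium inhibitors. For slow-binding inhibitors, progress curves were run with 3 nM enzyme and substrate at Km, steady state reached after 1.5 h, and Ki taken from Morrison plots.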

Cytosol aminopeptidase [7] = target: T1, Cytosol aminopeptidase; assay: Competitive inhibition of bovine LAPc using L-leucine-p-nitroanilide as substrate by Dixon-plot analysis

SMILES	pKi (Cytosol aminopeptidase [1])	pKi (Aminopeptidase N [2])	pKi [3]	pKi (Aminopeptidase N [4])	pKi [5]	pKi (Aminopeptidase N [6])	pKi (Cytosol aminopeptidase [7])
NC1Cc2ccccc2CC1=O (stereo not given)	< 3.00						
N[C@H]1CCc2ccccc2/C(=C/c2ccccc2)C1=O		4.10	3.42				
N[C@H]1CCc2ccccc2CC1=O	< 3.00	6.00		6.00	< 3.00		
N[C@H]1CCc2ccccc2[C@@H](Cc2ccccc2)C1=O (racemic)	< 4.00	4.89			< 4.00		
N[C@H]1CCc2ccccc2[C@@H](CCCc2ccccc2)C1=O (racemic)	< 4.00	4.92			< 4.00		
N[C@H]1CCc2ccccc2[C@H](F)C1=O (racemic)	< 3.00	6.52			< 3.00		
N[C@H]1CCc2ccccc2[C@H](SCc2ccccc2)C1=O (racemic)					< 4.00	7.08	4.40
N[C@H]1CCc2ccccc2[C@H](Sc2ccccc2)C1=O (racemic)	< 4.00				< 4.00	7.22	
N[C@H]1CCc2ccccc2[C@@H](Sc2ccccc2)C1=O (racemic)	< 4.00				< 4.00	7.22	
N[C@H]1CCc2ccccc2[C@H](CCc2ccccc2)C1=O (racemic)		4.06	3.33				
N[C@H]1CCc2ccccc2[C@@H](CCc2ccccc2)C1=O (racemic)	< 4.00	4.66			< 4.00		
